# Results taken from ChEMBL document CHEMBL1671756, “In vitro and in vivo antifungal susceptibilities of the Mucoralean fungus Cunninghamella” (2010).
# Activity calls are given as the source filed them. The calls are words filed in the database; no cut-off is given here.
# What was measured:
# [1] = Antifungal activity against Cunninghamella echinulata UTHSC 01-2298 after 24 hrs by broth microdilution method; assay type: functional
# Summary of the method: (§1)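 CLSI broth microdilution for filamentous fungi. Isolates were stored at −80°C and subcultured on potato dextrose agar at 35°C. MICs were read after 24 h. […] The QC strain was Paecilomyces variotii ATCC 36257.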
# [2] = system: Cunninghamella bertholletiae; assay: Antifungal activity against Cunninghamella bertholletiae UTHSC 04-2581 after 24 hrs by broth microdilution method; assay type: functional; details: UTHSC 04-2581, 24 h; summary of the method: as §1
# [3] = system: Cunninghamella bertholletiae; assay: Antifungal activity against Cunninghamella bertholletiae UTHSC 06-1945 after 24 hrs by broth microdilution method; assay type: functional; details: UTHSC 06-1945, 24 h; summary of the method: as §1
# [4] = Antifungal activity against Cunninghamella echinulata UTHSC 03-3725 after 24 hrs by broth microdilution method; assay type: functional; summary of the method: as §1
# [5] = system: Cunninghamella bertholletiae; assay: Antifungal activity against Cunninghamella bertholletiae FMR-9598 after 24 hrs by broth microdilution method; assay type: functional; details: FMR-9598, 24 h; summary of the method: as §1
# [6] = system: Cunninghamella bertholletiae; assay: Antifungal activity against Cunninghamella bertholletiae UTHSC 03-2241 after 24 hrs by broth microdilution method; assay type: functional; details: UTHSC 03-2241, 24 h; summary of the method: as §1
# [7] = Antifungal activity against Cunninghamella echinulata FMR 10974 after 24 hrs by broth microdilution method; assay type: functional; summary of the method: as §1
# [8] = Antifungal activity against Cunninghamella echinulata FMR 10973 after 24 hrs by broth microdilution method; assay type: functional; summary of the method: as §1
# [9] = system: Cunninghamella bertholletiae; assay: Antifungal activity against Cunninghamella bertholletiae UTHSC 05-2275 after 24 hrs by broth microdilution method; assay type: functional; details: UTHSC 05-2275, 24 h; summary of the method: as §1
# [10] = system: Cunninghamella bertholletiae; assay: Antifungal activity against Cunninghamella bertholletiae UTHSC 05-2275 infected in diabetic OF1 mouse assessed as increase in mouse survival rate at 50 mg/kg, po bid administered 1 day after infection for 7 days relative to untreated control; assay type: functional, organism-based; parameters: dose 50 mg/kg
# Summary of the method: (§2)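 Male OF1 mice were made diabetic with streptozocin 210 mg/kg i.p. Diabetes was confirmed by blood glucose >250 mg/dl at day 10. Challenge was 1 × 10⁵ CFU in 0.2 ml saline i.v. (tail vein), with ceftazidime 5 mg/day s.c. on days 1–7. Treatment began 1 day after challenge for 7 days. There were 10 mice/group, checked daily for 20 days. Kaplan-Meier analysis with log-rank comparison.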
# [11] = system: Cunninghamella bertholletiae; assay: Antifungal activity against Cunninghamella bertholletiae UTHSC 05-2275 infected in neutropenic OF1 mouse assessed as decreased fungal load in lung at 50 mg/kg, po bid administered 1 day post infection measured after 4 to 5 days relative to untreated control; assay type: functional, organism-based; parameters: dose 50 mg/kg
# Summary of the method: (§3)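 Neutropenic male OF1 mice (cyclophosphamide 200 mg/kg i.p. + 5-fluorouracil 150 mg/kg i.v., day −1) were infected i.v. with 1 × 10⁴ CFU. Ten mice per group were treated from day 1 and killed by CO₂ on day 5, or on day 4 if moribund. Half of each brain, lung and kidney was homogenized in 1 ml saline. Ten-fold dilutions were plated on PDA for 24 h at 35°C and counted as log₁₀ CFU/g.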
# [12] = system: Cunninghamella bertholletiae; assay: Antifungal activity against Cunninghamella bertholletiae UTHSC 05-2275 infected in neutropenic OF1 mouse assessed as increase in mouse survival rate at 25 mg/kg, po bid administered 1 day after infection for 7 days relative to untreated control
# [13] = system: Cunninghamella bertholletiae; assay: Antifungal activity against Cunninghamella bertholletiae UTHSC 05-2275 infected in diabetic OF1 mouse assessed as increase in mouse survival rate at 25 mg/kg, po bid administered 1 day after infection for 7 days relative to untreated control; assay type: functional, organism-based; parameters: dose 25 mg/kg; summary of the method: as §2
# [14] = system: Cunninghamella bertholletiae; assay: Antifungal activity against Cunninghamella bertholletiae UTHSC 05-2275 infected in neutropenic OF1 mouse assessed as increase in mouse survival rate at 50 mg/kg, po bid administered 1 day after infection for 7 days relative to untreated control; assay type: functional, organism-based; parameters: dose 50 mg/kg
# Summary of the method: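 Male OF1 mice (~30 g) were made neutropenic with cyclophosphamide 200 mg/kg i.p. plus 5-fluorouracil 150 mg/kg i.v. 1 day before challenge. Challenge was 1 × 10⁴ CFU sporangiospores in 0.2 ml saline via the lateral tail vein. Mice got ceftazidime 5 mg/day s.c. on days 1–7. Dosing started 24 h post-challenge for 7 days. There were 10 mice/group, observed daily for 20 days. Kaplan-Meier analysis with log-rank test.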
# [15] = system: Cunninghamella bertholletiae; assay: Antifungal activity against Cunninghamella bertholletiae UTHSC 05-2275 infected in neutropenic OF1 mouse assessed as decreased fungal load in kidney at 25 mg/kg, po bid administered 1 day post infection measured after 4 to 5 days relative to untreated control; assay type: functional, organism-based; parameters: dose 25 mg/kg; summary of the method: as §3
# [16] = system: Cunninghamella bertholletiae; assay: Antifungal activity against Cunninghamella bertholletiae UTSCH 05-2275 infected in diabetic OF1 mouse assessed as decreased fungal load in lung at 50 mg/kg, po bid administered 1 day post infection measured after 4 to 5 days relative to untreated control; assay type: functional, organism-based; parameters: dose 50 mg/kg
# Summary of the method: (§4)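 Diabetic OF1 mice (streptozocin 210 mg/kg i.p.; glucose >250 mg/dl) were infected i.v. with 1 × 10⁵ CFU, with ceftazidime cover. Ten per group were treated from day 1 and killed day 5, or day 4 if moribund. Half-organ homogenates (brain, lung, kidney) in 1 ml saline were serially diluted 10-fold on PDA, incubated 24 h at 35°C, and reported as log₁₀ CFU/g tissue.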
# [17] = system: Cunninghamella bertholletiae; assay: Antifungal activity against Cunninghamella bertholletiae UTHSC 05-2275 infected in neutropenic OF1 mouse assessed as decreased fungal load in kidney at 50 mg/kg, po bid administered 1 day post infection measured after 4 to 5 days relative to untreated control; assay type: functional, organism-based; parameters: dose 50 mg/kg; summary of the method: as §3
# [18] = system: Cunninghamella bertholletiae; assay: Antifungal activity against Cunninghamella bertholletiae UTSCH 05-2275 infected in diabetic OF1 mouse assessed as decreased fungal load in kidney at 50 mg/kg, po bid administered 1 day post infection measured after 4 to 5 days relative to untreated control; assay type: functional, organism-based; parameters: dose 50 mg/kg; summary of the method: as §4
# [19] = system: Cunninghamella bertholletiae; assay: Antifungal activity against Cunninghamella bertholletiae UTHSC 05-2275 infected in neutropenic OF1 mouse assessed as decreased fungal load in lung at 25 mg/kg, po bid administered 1 day post infection measured after 4 to 5 days relative to untreated control; assay type: functional, organism-based; parameters: dose 25 mg/kg; summary of the method: as §3
compound,measurement,setting,value
CC[C@H](C)C[C@H](C)CCCCCCCCC(=O)N[C@H]1C[C@@H](O)[C@@H](NCCN)NC(=O)[C@@H]2[C@@H](O)CCN2C(=O)[C@H]([C@H](O)CCN)NC(=O)[C@H]([C@H](O)[C@@H](O)c2ccc(O)cc2)NC(=O)[C@@H]2C[C@@H](O)CN2C(=O)[C@H]([C@@H](C)O)NC1=O [CASPOFUNGIN],MIC,[1],> 16 mg/L
same,MIC,[2],> 16 mg/L
same,MIC,[3],> 16 mg/L
same,MIC,[4],> 16 mg/L
same,MIC,[5],> 16 mg/L
same,MIC,[6],> 16 mg/L
same,MIC,[7],> 16 mg/L
same,MIC,[8],> 16 mg/L
same,MIC,[9],> 16 mg/L
CCC(C)n1ncn(-c2ccc(N3CCN(c4ccc(OCC5COC(Cn6cncn6)(c6ccc(Cl)cc6Cl)O5)cc4)CC3)cc2)c1=O (stereo not given) [ITRACONAZOLE],Activity,[10],Active
same,Activity,[11],Active
same,MIC,[1],> 16 mg/L
same,MIC,[2],1 mg/L
same,MIC,[3],2 mg/L
same,MIC,[4],2 mg/L
same,MIC,[5],8 mg/L
same,Activity,[12],inactive
same,MIC,[6],1 mg/L
same,Activity,[13],inactive
same,Activity,[14],Active
same,MIC,[7],> 16 mg/L
same,Activity,[15],inactive
same,Activity,[16],Active
same,MIC,[8],> 16 mg/L
same,MIC,[9],2 mg/L
same,Activity,[17],inactive
same,Activity,[18],inactive
same,Activity,[19],Active
C[C@@H](c1nc(-c2ccc(C#N)cc2)cs1)[C@](O)(Cn1cncn1)c1ccc(F)cc1F [RAVUCONAZOLE],MIC,[1],> 16 mg/L
same,MIC,[2],> 16 mg/L
same,MIC,[3],> 16 mg/L
same,MIC,[4],> 16 mg/L
same,MIC,[5],> 16 mg/L
same,MIC,[6],> 16 mg/L
same,MIC,[7],> 16 mg/L
same,MIC,[8],> 16 mg/L
same,MIC,[9],> 16 mg/L
CN(C/C=C/C#CC(C)(C)C)Cc1cccc2ccccc12 [TERBINAFINE],MIC,[1],0.06 mg/L
same,MIC,[2],0.03 mg/L
same,MIC,[3],0.03 mg/L
same,MIC,[4],0.03 mg/L
same,MIC,[5],0.06 mg/L
same,MIC,[6],0.03 mg/L
same,MIC,[7],0.06 mg/L
same,MIC,[8],0.06 mg/L
same,MIC,[9],0.06 mg/L
C[C@@H](c1ncncc1F)[C@](O)(Cn1cncn1)c1ccc(F)cc1F [VORICONAZOLE],MIC,[1],> 16 mg/L
same,MIC,[2],16 mg/L
same,MIC,[3],16 mg/L
same,MIC,[4],> 16 mg/L
same,MIC,[5],> 16 mg/L
same,MIC,[6],8 mg/L
same,MIC,[7],> 16 mg/L
same,MIC,[8],> 16 mg/L
same,MIC,[9],16 mg/L
